In brackets after ≈: the same amount, converted by molar mass. Activity calls are given as the source filed them. The rule behind the calls is not given here.
Tests used:
Trichophyton rubrum = assay: Antifungal activity against Trichophyton rubrum isolate after 72 hrs by twofold serial dilution method; assay type: functional, organism-based
Escherichia coli [1] = assay: Antibacterial activity against Escherichia coli ATCC 25922 at 1 mg/mL after 24 hrs by agar diffusion method; assay type: functional; conditions: ATCC 25922, 24 h, read-out: Diameter of inhibition zone
Outline: (§1)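 Agar disc diffusion: 5 mm sterile paper discs soaked in 1 mg/mL test solution in DMSO were placed on agar seeded with the organism, in triplicate, with a DMSO-only control. Bacterial plates were incubated at 37 °C for 24 h and fungal plates for 7 days. Read-out was the average inhibition-zone diameter in mm. Fungi were clinical isolates.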

Escherichia coli [2] = assay: Antibacterial activity against Escherichia coli ATCC 25922 after 24 to 48 hrs by twofold serial dilution method; assay type: functional
Outline: (§2)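 Broth microdilution in Müller–Hinton broth. DMSO stocks at 800 were diluted twofold from 400 down to 6.25. Wells received 10^6 CFU/mL bacterial suspension and were incubated at 36 °C for 24–48 h, with controls. MIC was read per well. Duplicate assays; run only for compounds giving inhibition zones ≥14 mm.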

Bacillus subtilis [3] = assay: Antibacterial activity against Bacillus subtilis NRRL B-14819 at 1 mg/mL after 24 hrs by agar diffusion method; assay type: functional; conditions: read-out: Diameter of inhibition zone; outline: as §1
Candida albicans [4] = assay: Antifungal activity against Candida albicans isolate at 1 mg/mL after 7 days by twofold serial dilution method; assay type: functional; conditions: 168 h, read-out: Diameter of inhibition zone
Aspergillus fumigatus [5] = assay: Antifungal activity against Aspergillus fumigatus isolate at 1 mg/mL after 7 days by agar diffusion method; assay type: functional; conditions: 168 h, read-out: Diameter of inhibition zone; outline: as §1
Klebsiella pneumoniae [6] = assay: Antibacterial activity against Klebsiella pneumoniae isolate after 24 to 48 hrs by twofold serial dilution method; assay type: functional; outline: as §2
Micrococcus luteus [7] = assay: Antibacterial activity against Micrococcus luteus ATCC 21881 at 1 mg/mL after 24 hrs by agar diffusion method; assay type: functional; conditions: ATCC 21881, 24 h, read-out: Diameter of inhibition zone; outline: as §1
Klebsiella pneumoniae [8] = assay: Antibacterial activity against Klebsiella pneumoniae isolate at 1 mg/mL after 24 hrs by agar diffusion method; assay type: functional; conditions: read-out: Diameter of inhibition zone; outline: as §1
Mus musculus [9] = assay: Anticonvulsant activity in Wister albino mouse assessed as protection against maximal electroshock-induced seizures at 100 mg/kg, ip administered 30 mins before metrazole challenge measured after 30 mins; assay type: functional; conditions: route intraperitoneal
Candida tropicalis = assay: Antifungal activity against Candida tropicalis isolate after 72 hrs by twofold serial dilution method; assay type: functional, organism-based
Pseudomonas aeruginosa [10] = assay: Antibacterial activity against Pseudomonas aeruginosa ATCC 27853 at 1 mg/mL after 24 hrs by agar diffusion method; assay type: functional; conditions: ATCC 27853, 24 h, read-out: Diameter of inhibition zone; outline: as §1
Staphylococcus aureus [11] = assay: Antibacterial activity against Staphylococcus aureus ATCC 6538 at 1 mg/mL after 24 hrs by agar diffusion method; assay type: functional; conditions: ATCC 6538, 24 h, read-out: Diameter of inhibition zone; outline: as §1
Pichia kudriavzevii = assay: Antifungal activity against Candida krusei isolate after 72 hrs by twofold serial dilution method; assay type: functional, organism-based
Mus musculus [12] = assay: Anticonvulsant activity in Wister albino mouse assessed as protection against subcutaneous metrazole-induced seizures at 100 mg/kg, ip administered 30 mins before metrazole challenge measured after 30 mins; assay type: functional; conditions: route intraperitoneal
Outline: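 Wistar albino mice, either sex, 25–30 g, 3 months old, in groups of six. Compounds in DMSO were given ip at 30, 100 or 300 mg/kg; vehicle-only controls. After 30 min, metrazole 100 mg/kg in DMSO was injected sc at the posterior midline. Protection meant absence of any clonic spasm lasting ≥5 s; scored as protected/tested.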

Pseudomonas aeruginosa [13] = assay: Antibacterial activity against Pseudomonas aeruginosa ATCC 27853 after 24 to 48 hrs by twofold serial dilution method; assay type: functional; outline: as §2
Micrococcus luteus [14] = assay: Antibacterial activity against Micrococcus luteus ATCC 21881 after 24 to 48 hrs by twofold serial dilution method; assay type: functional; outline: as §2
Staphylococcus aureus [15] = assay: Antibacterial activity against Staphylococcus aureus ATCC 6538 after 24 to 48 hrs by twofold serial dilution method; assay type: functional; outline: as §2
Aspergillus niger = assay: Antifungal activity against Aspergillus niger isolate after 72 hrs by twofold serial dilution method; assay type: functional, organism-based
Bacillus subtilis [16] = assay: Antibacterial activity against Bacillus subtilis NRRL B-14819 after 24 to 48 hrs by twofold serial dilution method; assay type: functional; outline: as §2
Aspergillus fumigatus [17] = assay: Antifungal activity against Aspergillus fumigatus isolate after 72 hrs by twofold serial dilution method; assay type: functional
Candida albicans [18] = assay: Antifungal activity against Candida albicans isolate after 72 hrs by twofold serial dilution method; assay type: functional

Structure (SMILES) | Activity (Trichophyton rubrum) | zone of inhibition at 1000 µg/mL (Escherichia coli [1]) [mm] | MIC (Escherichia coli [2]) [µg/mL] | zone of inhibition at 1000 µg/mL (Bacillus subtilis [3]) [mm] | zone of inhibition at 1000 µg/mL (Candida albicans [4]) [mm] | zone of inhibition at 1000 µg/mL (Aspergillus fumigatus [5]) [mm] | MIC (Klebsiella pneumoniae [6]) [µg/mL] | zone of inhibition at 1000 µg/mL (Micrococcus luteus [7]) [mm] | zone of inhibition at 1000 µg/mL (Klebsiella pneumoniae [8]) [mm] | Activity (Mus musculus [9]) [%] | Activity (Candida tropicalis) | zone of inhibition at 1000 µg/mL (Pseudomonas aeruginosa [10]) [mm] | zone of inhibition at 1000 µg/mL (Staphylococcus aureus [11]) [mm] | Activity (Pichia kudriavzevii) | Activity (Mus musculus [12]) [%] | MIC (Pseudomonas aeruginosa [13]) [µg/mL] | MIC (Micrococcus luteus [14]) [µg/mL] | MIC (Staphylococcus aureus [15]) [µg/mL] | Activity (Aspergillus niger) | MIC (Bacillus subtilis [16]) [µg/mL] | also measured
O=C(COC(Cn1nnnc1Cc1ccccc1)c1ccc(Cl)cc1)N/N=C/c1ccc(Cl)cc1 (stereo unspecified) | inactive | ≥ 14 | 100 (≈ 196 µM) | ≥ 14 | ≥ 14 | ≥ 14 | ≥ 200 | ≥ 14 | ≥ 14 | 50 | inactive | ≥ 14 | ≥ 14 | inactive | 50 | ≥ 200 | 100 (≈ 196 µM) | 100 (≈ 196 µM) | inactive | 100 (≈ 196 µM) | –
Clc1ccccc1C(c1ccccc1)(c1ccccc1)n1ccnc1 [CLOTRIMAZOLE] | – | – | – | – | – | – | – | – | – | – | – | – | – | – | – | – | – | – | – | – | MIC (Aspergillus fumigatus [17]): 12.5 µg/mL (≈ 36.2 µM); MIC (Candida albicans [18]): 6.25 µg/mL (≈ 18.1 µM)
Clc1ccc(C(Cn2nnnc2Cc2ccccc2)OCc2nnc(Nc3ccccc3)o2)cc1 (stereo unspecified) | inactive | ≥ 14 | 50 (≈ 102 µM) | ≥ 14 | ≥ 14 | ≥ 14 | ≥ 200 | ≥ 14 | ≥ 14 | – | inactive | ≥ 14 | ≥ 14 | inactive | – | ≥ 200 | ≥ 200 | 25 (≈ 51.2 µM) | inactive | 50 (≈ 102 µM) | MIC (Aspergillus fumigatus [17]): ≥ 200 µg/mL; MIC (Candida albicans [18]): 25 µg/mL (≈ 51.2 µM)
Sc1nnc(COC(Cn2nnc(-c3ccccc3)n2)c2ccc(Cl)cc2)n1-c1ccccc1 (stereo unspecified) | inactive | ≥ 14 | 50 (≈ 102 µM) | ≥ 14 | ≥ 14 | ≥ 14 | 50 (≈ 102 µM) | ≥ 14 | ≥ 14 | 33 | inactive | ≥ 14 | ≥ 14 | inactive | 33 | 100 (≈ 204 µM) | 50 (≈ 102 µM) | 12.5 (≈ 25.5 µM) | inactive | 50 (≈ 102 µM) | –
Clc1ccc(COC(Cn2ccnc2)c2ccc(Cl)cc2Cl)c(Cl)c1 (stereo unspecified) [MICONAZOLE] | – | – | – | – | – | – | – | – | – | – | – | – | – | – | – | – | – | – | – | – | MIC (Aspergillus fumigatus [17]): 3.12 µg/mL (≈ 7.5 µM); MIC (Candida albicans [18]): 3.12 µg/mL (≈ 7.5 µM)
Sc1nnc(COC(Cn2nnnc2Cc2ccccc2)c2ccc(Cl)cc2)n1-c1ccc(Cl)cc1 (stereo unspecified) | inactive | ≥ 14 | 50 (≈ 92.9 µM) | ≥ 14 | ≥ 14 | ≥ 14 | ≥ 200 | ≥ 14 | ≥ 14 | – | inactive | ≥ 14 | ≥ 14 | inactive | – | ≥ 200 | 100 (≈ 186 µM) | 25 (≈ 46.4 µM) | inactive | 50 (≈ 92.9 µM) | MIC (Aspergillus fumigatus [17]): ≥ 200 µg/mL; MIC (Candida albicans [18]): 25 µg/mL (≈ 46.4 µM)
OC(Cn1nnc(-c2ccccc2)n1)c1ccc(Cl)cc1 (stereo unspecified) | – | – | – | – | – | – | – | – | – | 0 | – | – | – | – | 0 | – | – | – | – | – | –
Cc1cc(C)n(C(=O)COC(Cn2nnc(-c3ccccc3)n2)c2ccc(Cl)cc2)n1 (stereo unspecified) | inactive | ≥ 14 | 50 (≈ 114 µM) | ≥ 14 | ≥ 14 | ≥ 14 | 100 (≈ 229 µM) | ≥ 14 | ≥ 14 | 0 | inactive | ≥ 14 | ≥ 14 | inactive | 0 | 100 (≈ 229 µM) | 50 (≈ 114 µM) | 12.5 (≈ 28.6 µM) | inactive | 25 (≈ 57.2 µM) | –
Sc1nnc(COC(Cn2nnc(-c3ccccc3)n2)c2ccc(Cl)cc2)o1 (stereo unspecified) | inactive | ≥ 14 | 25 (≈ 60.3 µM) | ≥ 14 | ≥ 14 | ≥ 14 | 100 (≈ 241 µM) | ≥ 14 | ≥ 14 | 0 | inactive | ≥ 14 | ≥ 14 | inactive | 33 | 50 (≈ 121 µM) | 50 (≈ 121 µM) | 6.25 (≈ 15.1 µM) | inactive | 25 (≈ 60.3 µM) | –
Sc1nnc(COC(Cn2nnnc2Cc2ccccc2)c2ccc(Cl)cc2)o1 (stereo unspecified) | inactive | ≥ 14 | ≥ 200 | ≥ 14 | ≥ 14 | ≥ 14 | ≥ 200 | ≥ 14 | ≥ 14 | – | inactive | ≥ 14 | ≥ 14 | inactive | – | ≥ 200 | 100 (≈ 233 µM) | 50 (≈ 117 µM) | inactive | 100 (≈ 233 µM) | MIC (Aspergillus fumigatus [17]): ≥ 200 µg/mL; MIC (Candida albicans [18]): 100 µg/mL (≈ 233 µM)

From ChEMBL document CHEMBL1152796, “Azole antimicrobial pharmacophore-based tetrazoles: synthesis and biological evaluation as potential antimicrobial and anticonvulsant agents” (Bioorg Med Chem, 2009)
